Experimental data taken from ChEMBL document CHEMBL1133715, “Dual function glutamate-related ligands: discovery of a novel, potent inhibitor of glutamate carboxypeptidase II possessing mGluR3 agonist activity” (J Med Chem, 2000).
Values joined by “and” are separate entries in the source; they are usually repeats but may differ in a detail not shown here. Equal entries are not always repeated. Active and inactive are the calls of the source. The rule behind the calls is not given here.

How the values were obtained:
[1] = target: Metabotropic glutamate receptor 3 (Homo sapiens, UniProt Q14832); experiment: Agonist potency against cloned Metabotropic glutamate receptor 3; assay type: functional
Sequence of Metabotropic glutamate receptor 3 (Q14832 whole entry): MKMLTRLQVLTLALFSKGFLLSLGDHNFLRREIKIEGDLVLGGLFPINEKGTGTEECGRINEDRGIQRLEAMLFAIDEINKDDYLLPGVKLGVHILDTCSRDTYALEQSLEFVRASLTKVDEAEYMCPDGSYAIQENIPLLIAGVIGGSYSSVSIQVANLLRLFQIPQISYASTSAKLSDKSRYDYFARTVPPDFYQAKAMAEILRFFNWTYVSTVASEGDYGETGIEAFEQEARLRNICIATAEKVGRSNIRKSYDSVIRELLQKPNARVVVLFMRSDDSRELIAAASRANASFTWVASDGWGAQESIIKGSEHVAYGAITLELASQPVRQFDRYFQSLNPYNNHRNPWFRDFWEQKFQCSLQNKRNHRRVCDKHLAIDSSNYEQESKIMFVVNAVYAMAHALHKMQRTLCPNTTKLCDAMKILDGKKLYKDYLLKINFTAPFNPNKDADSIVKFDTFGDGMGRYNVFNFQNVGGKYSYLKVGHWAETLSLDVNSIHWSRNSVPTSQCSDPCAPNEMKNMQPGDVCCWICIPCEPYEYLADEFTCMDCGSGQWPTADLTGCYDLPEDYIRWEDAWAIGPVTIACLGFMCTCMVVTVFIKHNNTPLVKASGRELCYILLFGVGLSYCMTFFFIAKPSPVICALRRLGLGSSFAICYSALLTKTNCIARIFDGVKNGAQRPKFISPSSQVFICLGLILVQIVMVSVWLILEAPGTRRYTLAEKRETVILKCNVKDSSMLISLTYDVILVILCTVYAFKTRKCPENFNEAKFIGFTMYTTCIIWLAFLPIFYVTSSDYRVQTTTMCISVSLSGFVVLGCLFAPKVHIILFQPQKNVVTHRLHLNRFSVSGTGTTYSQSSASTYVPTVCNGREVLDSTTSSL
Method in brief: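 mGluR3 activity was measured on a chimeric mGluR3/1a receptor, which carries mGluR3 pharmacology but couples to phospholipase C. Agonist response was read as accumulation of inositol phosphates.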

CHO [2] = experiment: Inhibitory activity against N-acetyl-L-aspartyl-L-glutamate (NAAG) peptidase of rat stably expressed in CHO cells at 100 uM; assay type: cell-based
CHO [3] = experiment: Inhibitory activity against N-acetyl-L-aspartyl-L-glutamate (NAAG) peptidase of rat stably expressed in CHO cells at 100 uM; NA=no activity; assay type: cell-based

| EC50 [1] | SMILES | inhibition (CHO [2]) | inhibition (CHO [3]) |
| --- | --- | --- | --- |
| 33 µM | O=C(O)CC[C@H](CP(=O)(O)C[C@H](CCC(=O)O)C(=O)O)C(=O)O |  |  |
|  | O=C(O)CCC(=O)CC(CCC(=O)O)C(=O)O (stereo unspecified) | 35% |  |
| 39 µM and 45 µM and 51 µM | O=C(O)CCC(CP(=O)(O)CC(CCC(=O)O)C(=O)O)C(=O)O (stereo unspecified) | 21.7% and 6.9% and 22.3% |  |
| > 300 µM | O=C(O)CCC(CC(=O)CC(CCC(=O)O)C(=O)O)C(=O)O (stereo unspecified) |  | inactive |
